MEKK2wt PB1 HTS: raises or lowers MEK5 binding to wildtype human MEKK2 PB1 domain; bead flow cytometry, Alexa488-MEK5 binding to MEKK2 WT; actives lie on both sides; binding response (% of control), % at 10 µM; actives 1.1% (n = 290,000); AID 1531; in the data active means binding response below about 67% or above about 130%
MEKK3 PB1 HTS: raises or lowers MEK5 binding to the human MEKK3 PB1 domain; Q99759; bead-based flow cytometry, Alexa488-MEK5 binding to MEKK3; actives lie on both sides; 0 = blocked by unlabeled MEK5, 100 = vehicle; binding response (% of control), % at 10 µM; actives 1.4% (n = 290,000);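 active means binding response more than 3 SD above or below the average of its plate-row segment, actives on both sides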;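 further: Alexa488 bead fluorescence after subtracting the streptavidin-only scavenger bead signal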
Target sequence (Q99759 whole entry, looked up, the tested form may be a part): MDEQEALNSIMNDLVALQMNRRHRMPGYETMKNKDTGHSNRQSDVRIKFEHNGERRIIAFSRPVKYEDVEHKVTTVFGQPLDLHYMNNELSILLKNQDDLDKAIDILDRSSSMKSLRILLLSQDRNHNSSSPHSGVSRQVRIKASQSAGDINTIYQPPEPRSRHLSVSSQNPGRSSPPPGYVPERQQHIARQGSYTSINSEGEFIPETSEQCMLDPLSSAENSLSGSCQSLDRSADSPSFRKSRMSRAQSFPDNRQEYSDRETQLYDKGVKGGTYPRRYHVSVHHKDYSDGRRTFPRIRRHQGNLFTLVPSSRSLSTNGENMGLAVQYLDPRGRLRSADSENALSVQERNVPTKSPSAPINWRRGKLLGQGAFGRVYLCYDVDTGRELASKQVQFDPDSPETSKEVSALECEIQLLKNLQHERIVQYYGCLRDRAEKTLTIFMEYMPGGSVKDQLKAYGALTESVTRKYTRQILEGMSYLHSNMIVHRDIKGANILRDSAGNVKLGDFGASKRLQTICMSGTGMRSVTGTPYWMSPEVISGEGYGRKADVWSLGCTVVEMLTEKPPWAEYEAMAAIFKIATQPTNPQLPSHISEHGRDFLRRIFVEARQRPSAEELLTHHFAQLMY
MEKK2mut PB1 HTS: signal of MEK5 binding to mutant human MEKK2 PB1 domain; bead flow cytometry, Alexa488-MEK5 binding to MEKK2 mutant; percent response, % at 10 µM; actives 0.35% (n = 290,000); in the data active means percent response above about 24%, passing the limit was not always enough
WT yeast gro inh: growth inhibition of WT yeast, mitochondrial fusion screen; inhibition, % at 10 µM; actives 2.1% (n = 190,000); mitochondrial fusion phenotypic screen, WT strain; AID 1362; in the data active means inhibition above about 58%; tested in S. cerevisiae
ABCB1 inh: blocks JC-1 efflux by human ABCB1 transporter; AID 1326; inhibition, % at 6.6 µM; actives 0.067% (n = 190,000); CCRF-Adr cells, flow cytometry; P08183; in the data active means inhibition above about 40%;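 further: 0% = vehicle and 100% = reference inhibitor; higher value means more JC-1 retained so stronger ABCB1 efflux block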
ABCG2 inh: inhibitors of human ABCG2 transporter, ABCB1 counter-screen; actives 0.1% (n = 190,000); AID 1325; inhibition, % at 6.6 µM; IgMXP3 cells, JC-1 efflux, flow cytometry; Q9UNQ0;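 active means inhibition above 80%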;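 further: 0% = DMSO and 100% = nicardipine control wells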
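Test system: IgMXP3 (ABCG2) plus far-red-tagged CCRF-Adr (ABCB1) cells. Reagent: JC-1 dye as substrate. Timing: 10 min exposure at 25 °C with rotation, no wash. Measured by: flow cytometric JC-1 green MFI at 530 nm. Read-out: percent efflux inhibition, scaled nicardipine 100% to DMSO 0%. Control set: nicardipine and DMSO wells.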
MEKK2wt confirm: raises or lowers MEK5 binding to wildtype human MEKK2, retest | shares compounds with MEKK3 PB1 HTS | bead flow cytometry, Alexa488-MEK5 binding to MEKK2 WT; actives lie on both sides | binding response (% of control), % at 10 µM | actives 2.4% (n = 5,900); in the data active means binding response below about 16% or above about 210%; inactive means in between
MEKK2mut-MEK5: signal of MEK5 binding to mutant human MEKK2, retest | AID 1893 | actives 2% (n = 5,900) | shares compounds with MEKK3 PB1 HTS | percent response, % at 10 µM | bead flow cytometry, Alexa488-MEK5 binding to MEKK2 mutant; in the data active means percent response mostly above about 71%, no sharp cut-off; inactive means mostly below about 38%;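 further: higher means compound restores mutant binding toward wildtype level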
MEKK3 confirm: MEKK3-MEK5 PB1 inhibition, single concentration confirmation; bead flow cytometry, Alexa488-MEK5 binding to MEKK3; hits give low values; actives 1.8% (n = 5,900); AID 1894; shares compounds with MEKK3 PB1 HTS; binding response (% of control), % at 10 µM;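 active means binding response below 72% of control, or above a set upper limit, though filed actives all read lower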;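 further: 100% = DMSO only wells and 0% = binding blocked by excess unlabeled MEK5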
* hit, by the source's call; / = not tested or not shown; [ ] = remark or other dose. In the library only some 3.5% were active in any assay of this set; here they are far more common.

SMILES	MEKK2wt PB1 HTS	MEKK3 PB1 HTS	MEKK2mut PB1 HTS	WT yeast gro inh	ABCB1 inh	ABCG2 inh	MEKK2wt confirm	MEKK2mut-MEK5	MEKK3 confirm
CN1CCN(c2cc(N3CCN(C(=O)c4ccco4)CC3)c3c4c(onc24)-c2ccccc2C3=O)CC1	89	84	5	/	/	/	/	/	/
CN(C)/C=C/C(=O)c1cnc(-c2ccccn2)s1	98	93	-52	-6	0	0	/	/	/
CSC1=NSC2=NC(=O)/C(=C\c3cccs3)C(=N)N12	101	107	-2	23	1	78	/	/	/
NS(=O)(=O)c1cc(C(=O)Nc2ccc3c(c2)CCC3)ccc1Cl	98	99	-3	/	/	/	/	/	/
COc1ccc(C)cc1Nc1n[n+](C)c(-c2ccc(C(=O)O)cc2)s1	113	109	4	/	/	/	/	/	/
CN1C(C(=O)NCc2cccc(C(F)(F)F)c2)CC2Cn3c(nc4ccccc43)C21 (stereo not drawn)	96	51*[inhibitor]	-5	/	/	/	100	-4	98
CC(C(=O)NCCN1C(=O)S/C(=C\c2cccs2)C1=O)N1C(=O)c2ccccc2C1=O (stereo not drawn)	107	146*	0	6	-1	-4	92	-8	92
O=S(=O)(N1CCCCC1)N1CCN(CC(O)COc2ccc3cc(Br)ccc3c2)CC1 (stereo not drawn)	130	100	8	12	1	2	/	/	/
CN(C)CCCNc1cc(C(C)(C)C)nc2c(-c3ccccc3)cnn12	156*	88	22	/	/	/	168	51	103
CC(C)c1ccc(NC(=O)C2C3C=CC4(O3)C2C(=O)N(CCCN2CCOCC2)C4C(=O)NC2CCCCC2)cc1 (stereo not drawn)	103	102	4	/	/	/	/	/	/
O=C(NNC(=S)Nc1ccc(Br)cc1)c1ccc(N2CCOCC2)c([N+](=O)[O-])c1	112	137*	0	-6	0	4	104	0	102
COCCN(CC(=O)NCc1ccc(F)cc1)C(=O)CCC(=O)Nc1ccccn1	90	81*[inhibitor]	-10	-4	1	1	102	-5	99
COc1cccc(NC(=O)C(c2ccccc2)N2CCNC(=O)C2)c1 (stereo not drawn)	100	98	-4	3	1	4	/	/	/
Cc1nc(C(=O)Nc2cc(Cl)ccc2Cl)nn1-c1cc(OC(C)C)c(Cl)cc1Cl	99	104	3	3	1	4	/	/	/
O=[N+]([O-])c1cc(C(F)(F)F)ccc1NCCNC(=S)Nc1ccc(Cl)cc1	139*	107	19	-1	0	3	131	20	108
Oc1ccccc1Nc1nc(NCc2ccccc2)c2ccccc2n1	216*	114	67*	86*	0	0	192	54	111
O=C(NNC(=S)Nc1ccc(F)cc1)C1[C@H]2CCCC[C@@H]12 (stereo partly drawn)	99	98	-6	/	/	/	/	/	/
CC(C)(C)c1ccc(NC(=O)Nc2ccc(F)cc2)cc1	128	130*	2	-12	0	6	109	7	106
CC(=O)NCCn1c(C)cc2ccccc21	106	101	5	10	0	1	/	/	/
O=C1[C@@H]2[C@@H]3C[C@@H]([C@H]4ON=C(c5ccc(Cl)cc5Cl)[C@@H]34)[C@@H]2C(=O)N1C1CCCCC1	106	144*	3	40	1	1	96	-5	98
COc1ccc(NC(=O)C2CCN(c3nc(C)cc(C)n3)CC2)cc1	2.0*[inhibitor]	2.0*[inhibitor]	-1	0	1	4	102	-4	99
Cc1cc(C)c(C)c(S(=O)(=O)Nc2ccccc2C(=O)NCCCN2CCOCC2)c1C	105	99	-2	11	1	2	/	/	/
Nc1c2c(nc3ccc(Br)cc13)N(c1ccccc1)CC2	117	104	6	0	-1	0	/	/	/
Cc1ccccc1CN1C(=O)c2ccccc2Sc2ccc(C(=O)NCCN3CCOCC3)cc21	110	106	4	/	/	/	/	/	/
Cc1ccc(C(=O)Nn2cnnc2)cc1	96	96	0	/	/	/	/	/	/
SMILES	MEKK2wt PB1 HTS	MEKK3 PB1 HTS	MEKK2mut PB1 HTS	WT yeast gro inh	ABCB1 inh	ABCG2 inh	MEKK2wt confirm	MEKK2mut-MEK5	MEKK3 confirm
CC(NC(=O)COc1ccc(/C=N/NC(=O)CO)cc1)c1ccccc1 (stereo not drawn)	106	105	21	/	/	/	/	/	/
Cc1[nH]c2ccccc2c1C(=O)COc1ccccc1	118	142*	1	5	1	2	102	3	101
O=C1c2ccccc2C(=O)N1CN(C(=O)COc1ccc(Cl)cc1Cl)c1cccc(F)c1	105	139*	1	-11	1	20	99	-1	100
Nc1nc(Nc2cccc(F)c2)nc2ccccc12	119	103	11	42	0	3	/	/	/
CCNC(=S)Nc1cccc(F)c1C	102	100	2	9	0	31	/	/	/
Cc1cccc(NC(=O)CSc2nc3nc4c(cc3c(=O)n2-c2ccccc2)CCCC4)c1	104	132*	0	13	6	3	90	-3	99
Nc1ccc(-c2nnnn2-c2ccc(N)cc2)cc1	108	107	3	/	/	/	/	/	/
Cc1ccc(C(=O)Cn2nnc(-c3cccs3)n2)cc1	100	102	9	/	/	/	/	/	/
CCOc1ccc(Nc2nc(Cl)nc(NCCO)n2)cc1	104	131*	0	-4	0	15	110	1	104
Cc1c(C)[n+](=O)c(-c2cccs2)c(C)n1[O-]	0.0*[inhibitor]	1.0*[inhibitor]	-9	-1	0	0	98	-6	103
COc1ccc(N2C(=O)NC(NS(=O)(=O)c3ccc(NC(C)=O)cc3)(C(F)(F)F)C2=O)cc1 (stereo not drawn)	104	101	7	/	/	/	/	/	/
COc1cc(OC)c(OC)cc1CN1CCN(Cc2cccn2C)CC1	103	94	3	-10	0	-1	/	/	/
Cc1ccc(OCC(=O)NNc2c3ccccc3nc3ccccc23)cc1	103	103	-1	36	3	19	/	/	/
CCCCCc1ccc(OCCC[n+]2ccccc2)c(CCCCC)c1	145*	96	19	/	/	/	146	30	104
COc1ccccc1NC(=O)c1ccc(SCC(=O)NCc2ccccc2Cl)c([N+](=O)[O-])c1	103	133*	0	2	2	21	95	0	103
